In the library only some 1.4% were active in any assay of this set; here they are far more common.
PG9 Ab binder – PG9 antibody binding by small molecule | inhibition, % at 6.7 µM | AID 624416 | 360,000 tested, 0.43% active | TR-FRET gp120-PG9 antibody binding; in the data active = inhibition above about 8.5%
NR2E3 ag-1 – agonists of human NR2E3 nuclear receptor. Q9Y5X4. CHO-S Gal4-NCOR/VP16-NR2E3 two-hybrid, luciferase. inhibition of corepressor binding, % at 3.98 µM. 360,000 tested, 0.35% active. AID 602229;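 active = inhibition above the mean of all tested compounds plus 3 SD, cut at about 70% in these data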;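 note: 0% = DMSO with NR2E3 transfected cells and 100% = cells lacking NR2E3 construct; higher means lower luciferase signal from less NR2E3 corepressor binding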
NR2E3 ag-2 – agonists of human nuclear receptor NR2E3. Q9Y5X4. GST-NR2E3/biotin-RetCOR TR-FRET, 1536-well. inhibition of corepressor binding, % at 4.78 µM. 320,000 tested, 0.12% active. AID 2300;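 active = percent inhibition above the cutoff of mean plus 3 SD of all tested compounds, set per screening campaign, cut at about 20% in these data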;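 note: 0% = DMSO wells and 100% = biotin wells as full block of FRET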
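Material – GST-tagged NR2E3 plus biotinylated RetCOR corepressor · Quantity – NR2E3 fusion 1.35 nM · Times – 5 h incubation at 4 °C · Medium – pH 7.5 Tris-based buffer · Technique – TR-FRET, Eu(K)-anti-GST donor, streptavidin-D2 acceptor, ex 340, em 617/671 nm · Benchmarks – high control biotin, low control 0.6% DMSO · Format – 1536-well plates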
Rev-erbA mod – Rev-erb alpha (human) modulation; P20393; 370,000 tested, 0.79% active; Rev-erbα–FITC-DNA binding, fluorescence polarization, 90 min; activity, % at 10 µM;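 active = activity above about 14%, limit read from the data; passing the limit was not always enough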;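 note: 0% = DMSO wells with 35 nM protein and 100% = DMSO wells with 750 nM protein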
Target sequence (P20393 whole entry, looked up): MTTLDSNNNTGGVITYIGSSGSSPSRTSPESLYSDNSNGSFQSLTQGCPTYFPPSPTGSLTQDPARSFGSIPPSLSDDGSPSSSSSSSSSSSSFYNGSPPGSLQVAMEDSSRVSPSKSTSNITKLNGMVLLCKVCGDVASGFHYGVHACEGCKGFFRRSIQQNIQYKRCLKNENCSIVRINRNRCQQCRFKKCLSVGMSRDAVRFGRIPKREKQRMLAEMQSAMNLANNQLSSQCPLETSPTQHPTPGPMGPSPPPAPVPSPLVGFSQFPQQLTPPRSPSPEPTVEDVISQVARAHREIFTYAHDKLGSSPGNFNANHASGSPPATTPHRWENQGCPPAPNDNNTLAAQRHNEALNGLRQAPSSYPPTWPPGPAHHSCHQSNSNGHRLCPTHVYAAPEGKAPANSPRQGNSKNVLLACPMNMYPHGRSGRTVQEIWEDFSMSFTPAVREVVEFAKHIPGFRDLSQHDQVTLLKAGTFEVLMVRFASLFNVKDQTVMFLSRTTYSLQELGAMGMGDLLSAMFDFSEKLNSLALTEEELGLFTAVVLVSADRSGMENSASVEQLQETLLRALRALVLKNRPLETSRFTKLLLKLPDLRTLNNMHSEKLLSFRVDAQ
PG9 binder conf – PG9 antibody binding, confirmed | shares compounds with PG9 Ab binder | TR-FRET PG9 antibody binding, biochemical | inhibition, % at 6.7 µM | 1,500 tested, 90% active | AID 651571; in the data active = inhibition above about 9%
PGV04 Ab binding – PGV04 control antibody binding, counter-screen; shares compounds with PG9 Ab binder; TR-FRET PGV04 antibody-gp120 binding, biochemical; inhibition, % at 6.7 µM; 1,500 tested, 95% active; in the data active = inhibition above about 9.5%
Numbers without * were called inactive; . = no result shown.

SMILES	PG9 Ab binder	NR2E3 ag-1	NR2E3 ag-2	Rev-erbA mod	PG9 binder conf	PGV04 Ab binding
COc1ccc(C(=O)Nc2ccccc2C(=O)NC(C(=O)NCc2ccco2)C(C)C)cc1 (centres undefined)	1	-21	2	15	.	.
COc1ccc(C2/C(=C(/O)c3ccccc3)C(=O)C(=O)N2c2ccccn2)cc1 (centres undefined)	-2	-7	-1	2	.	.
CCOc1ccc(C2C(C(=O)c3ccco3)=C(O)C(=O)N2Cc2cccnc2)cc1OC (centres undefined)	1	-25	3	-1	.	.
CCOC(=O)C1=C(C)NC(SCC(N)=O)=C(C#N)C1c1ccccc1 (centres undefined)	14*	-12	-1	5	8	10*
Cc1ccc(C2C(C#N)=C(N)SC(N)=C2C#N)c(C)c1	.	-2	10	.	.	.
Cc1cn(-c2ccc(Br)cc2)[nH]c1=O	10.0*	-88	0	-3	19*	21*
CC(C)(C)CNC(=O)c1cc2c(Br)ccc(Br)c2nc1N	10.0*	-14	.	11	7	14*
CCOc1ccc(/C(O)=C2/C(=O)C(=O)N(c3ccccn3)C2c2ccc(Cl)cc2)c(C)c1 (centres undefined)	11*	-38	.	2	13*	19*
COc1ccc(NS(=O)(=O)CC(C)C)c(OC)c1	-1	11	5	0	.	.
CC1CCCC(NC(=O)COC(=O)c2ccc3ccccc3n2)C1C (centres undefined)	15*	-16	1	-5	24*	32*
CN(C)C(CNC(=O)CCc1nc2sc3c(c2c(=O)[nH]1)CCCC3)c1ccccc1 (centres undefined)	0	-2	3	-1	.	.
CC1CCCCC1NC(=O)COC(=O)c1ccc2ccccc2n1 (centres undefined)	0	-12	0	2	.	.
CCCSc1ccc2nc(NC(=O)OC)[nH]c2c1	12*	-63	1	10	25*	36*
CCCNC(=O)C1CCN(S(=O)(=O)c2ccc3nc4c(c(C(=O)O)c3c2)CCCCC4)CC1	1	-22	5	3	.	.
COc1ccc(CCN2CC(C(=O)N(C)Cc3ccc4nsnc4c3)CCC2=O)cc1 (centres undefined)	-2	-5	2	-8	.	.
CCOC(=O)c1[nH]c2ccc(OC)cc2c1NC(=S)N1CCN(c2ccccc2)CC1	11*	-24	0	9	3	9.5*
Cc1cc(-c2ccccc2)nc2c(Br)c(C(=O)O)nn12	.	-17	-2	.	.	.
O=C(Cn1c(=S)[nH]c2ccccc2c1=O)N1CCN(c2ccc(F)cc2)CC1	11*	-16	-2	9	16*	26*
CCOc1ccc(/C(O)=C2/C(=O)C(=O)N(c3ccccn3)C2c2ccc(C)cc2)c(C)c1 (centres undefined)	20*	2	11	4	20*	28*
Cc1ccc(NC(=O)CSc2nc3c(cc2C#N)C(=O)CCC3)cc1S(=O)(=O)N(C)C	13*	-10	0	-3	12*	14*
CCOC(=O)C1=C(C)N=c2sc(=Cc3cc(Cl)c(OCC(=O)O)c(Cl)c3)c(=O)n2C1c1cccc(OC)c1 (centres undefined)	-1	5	.	5	.	.
Cc1ccc(C(=O)C2=C(O)C(=O)N(c3ncccn3)C2c2ccc(Br)cc2)o1 (centres undefined)	.	.	0	.	.	.
Cc1ccc(-n2nc3c(c2NC(=O)c2ccccc2Br)CS(=O)C3)cc1 (centres undefined)	8.8*	-9	2	-2	8	15*
O=C(Nc1cccc(S(=O)(=O)N2CCCCCC2)c1)c1ccc(=O)[nH]c1	2	-10	2	-8	.	.
COc1ccc2nc(C)cc(SCC(=O)Nc3c(C)cccc3C)c2c1	10*	-3	3	3	27*	33*
Cc1ccc(Cn2c(C3CCCN3c3nc(-c4cc(Cl)c(N)c(Cl)c4)cs3)nc3cc(Cl)c(Cl)cc32)cc1 (centres undefined)	9.7*	-16	-1	-4	14*	22*
COc1cccc(-c2nn(-c3ccccc3)cc2C(=O)OCC(=O)Nc2ncc(Cl)cc2Cl)c1	1	-22	3	4	.	.
CCOC(=O)c1c(C)[nH]c(C(=O)COC(=O)COc2ccc(OC)cc2)c1C	35*	3	5	-2	35*	53*
